Compound activity (PubChem BioAssay)
TAAR1 antag – human TAAR1 antagonists, primary screen, Fluo-8 calcium fluorescence, CHO RD-HGA16 cells; Trace amine-associated receptor 1 (Homo sapiens), Q96RJ0; antagonist; inhibition, % at 3 µM; actives 1.5% (n = 360,000); AID 624466, 2012;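 active = inhibition above a per-plate cutoff, the mean inhibition of test compounds on that plate plus 3 SD, cut at about 49% in these data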;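 also: 0% = DMSO plus EC80 beta-PEA response and 100% = DMSO alone without agonist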
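Test system: RD-HGA16 CHO cells with stable hTAAR1 and Gα16 / Probe or stimulus: EC80 β-phenethylamine stimulus / Times: seeding 17-24 h prior, 75-min 37 °C, 30-min RT dye loading / Detection: Fluo-8 calcium-sensitive fluorescence / Read-out basis: % inhibition scaled between DMSO and EC80 PEA controls / Repeats: singlicate, one well per test compound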
TAAR1 agonist – human TAAR1 agonists, primary screen, Fluo-8 calcium fluorescence, CHO RD-HGA16 cells | actives 0.99% (n = 360,000) | activation, % at 3 µM | vehicle wells 0%, saturating PEA agonist 100%;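 active = activation above the mean activation of all test compounds in the run plus 3 SD, cut at about 38% in these data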
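test system = CHO RD-HGA16 cells carrying human TAAR1 plus Gα16 | schedule = 17-24 h seeding, 75 min 37 °C dye, 30 min RT | compound dosing = 3 µM single concentration | control set = DMSO and PEA EC100 | replicates = n 1 | signal = Fluo-8 fluorescence, 5 s baseline then 140 s kinetic read | measure = percent activation vs PEA EC100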
CHO parental Ca – ATP-evoked calcium signal inhibitors, parental CHO, primary screen, counter-screen for OX1R antagonist project, cell-based, fluorescence, Fluo-8 calcium dye | actives 0.63% (n = 330,000) | parental CHO-K1, ATP-induced calcium, Fluo-8 fluorescence | inhibition, % at 5.6 µM | AID 463079, 2010;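 active = inhibition above that plate's mean sample inhibition plus 3 SD, cut at about 26% in these data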;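 also: 0% = ATP-challenged DMSO wells and 100% = DMSO wells without ATP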
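Material: Parental CHO cells | Reagent: ATP | Compound dosing: Single nominal dose of 5.6 µM per compound | Detection: Intracellular calcium via Fluo-8 no-wash fluorescent dye | Read-out: % inhibition of ATP-induced calcium mobilization | Benchmarks: Low control ATP plus DMSO, high control DMSO only | Replicates: Singlicate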
GPR7 antag – GPR7 receptor antagonists, primary screen, cell-based, fluorescence, single concentration. Neuropeptides B/W receptor type 1 (Homo sapiens), P48145. GPR7-expressing cells, fluorescence antagonist assay. inhibition, % at 4.4 µM. actives 1.1% (n = 290,000); in the data active = inhibition above about 16%, passing the limit was not always enough;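 also: cells stimulated with the agonist NPW; 0% = agonist with vehicle and 100% = vehicle without agonist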
Target sequence (P48145 whole entry, looked up): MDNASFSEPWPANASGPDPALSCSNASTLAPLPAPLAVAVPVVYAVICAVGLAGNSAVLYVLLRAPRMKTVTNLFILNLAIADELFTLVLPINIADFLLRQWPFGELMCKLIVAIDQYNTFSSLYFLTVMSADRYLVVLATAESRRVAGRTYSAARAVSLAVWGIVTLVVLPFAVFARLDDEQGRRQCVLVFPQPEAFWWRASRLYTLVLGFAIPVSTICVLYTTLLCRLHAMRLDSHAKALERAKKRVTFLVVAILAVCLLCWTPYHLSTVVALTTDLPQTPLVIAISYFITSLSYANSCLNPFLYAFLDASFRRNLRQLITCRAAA
OX1R antag-1 – OX1R (HCRTR1) antagonists, primary screen, fluorescence, CHO/OX1R cells, Fluo-8 calcium, orexin A; Fluo-8 calcium fluorescence; inhibition, % at 5 µM; actives 0.43% (n = 330,000);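 active = inhibition above its plate's threshold, mean inhibition of all tested compounds on the plate plus 3 SD, cut at about 37% in these data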;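 also: 0% = orexin A challenge wells and 100% = SB-334867-A antagonist wells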
Target sequence (O43613 whole entry, looked up): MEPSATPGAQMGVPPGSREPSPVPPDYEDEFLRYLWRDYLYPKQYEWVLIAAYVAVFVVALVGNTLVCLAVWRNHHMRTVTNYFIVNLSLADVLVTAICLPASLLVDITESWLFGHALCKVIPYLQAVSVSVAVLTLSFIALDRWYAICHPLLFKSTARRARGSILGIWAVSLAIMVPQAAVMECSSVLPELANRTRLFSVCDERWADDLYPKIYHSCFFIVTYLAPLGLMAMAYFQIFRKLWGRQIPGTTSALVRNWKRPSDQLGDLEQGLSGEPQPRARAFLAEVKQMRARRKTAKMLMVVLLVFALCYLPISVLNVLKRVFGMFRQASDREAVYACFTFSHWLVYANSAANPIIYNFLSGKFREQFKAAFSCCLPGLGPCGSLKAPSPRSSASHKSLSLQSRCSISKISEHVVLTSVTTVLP
OX1R antag-2 – antagonists of human orexin 1 receptor (OX1R). OX1R-expressing cells, FRET antagonist read-out. inhibition, % at 6.6 µM. actives 1.8% (n = 330,000). AID 485270, 2010; in the data active = inhibition mostly above about 38%, no sharp cut-off; inactive = mostly below about 40%;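 also: 0% = agonist challenge alone and 100% = reference antagonist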
TAAR1 ag confirm – human TAAR1 agonists, retest of hits, confirmation, Fluo-8 calcium fluorescence, CHO RD-HGA16 cells. actives 82% (n = 2,400). shares compounds with TAAR1 agonist. scaled: DMSO 0%, maximal phenethylamine 100%. activation, % at 3 µM;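 active = activation above a cutoff set at the run's mean compound activation plus 3 SD, cut at about 39% in these data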
Ga16 ag counter – nonselective calcium mobilization agonists, CHO-Ga16 cells, counter-screen for hTAAR1 agonist project, cell-based, fluorescence, CHO-Ga16 parental line | Fluo-8 calcium fluorescence; normalized to maximal ATP response, DMSO zero | actives 50% (n = 2,400) | activation, % at 3 µM | shares compounds with TAAR1 agonist | AID 651787, 2012;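 active = activation above the run cutoff, the mean activation over all tested wells plus 3 SD, cut at about 12% in these data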;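 also: 0% = DMSO wells and 100% = maximal ATP response on the peak over basal ratio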
TAAR1 desens – TAAR1 desensitization by agonist hits, confirmation, counter-screen for TAAR1 agonist project, cell-based, fluorescence, tachyphylaxis; shares compounds with TAAR1 agonist; CHO RD-HGA16 hTAAR1, Fluo-8 calcium, beta-PEA response inhibition; inhibition, % at 3 µM; actives 46% (n = 2,400);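 active = inhibition above the run cutoff, the mean inhibition of all test compounds plus 3 SD, cut at about 49% in these data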;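 also: beta-PEA stimulus applied at its EC80; loss of beta-PEA calcium signal after compound pretreatment read as receptor desensitization; 0% = DMSO with beta-PEA at EC80 and 100% = DMSO alone without agonist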
Ga16 antag count – inhibition of ATP-evoked calcium response in CHO-Ga16 cells, counter-screen for TAAR1 agonist project, cell-based, fluorescence | actives 39% (n = 2,400) | CHO-Ga16 ATP-induced calcium, Fluo-8 fluorescence | shares compounds with TAAR1 agonist | inhibition, % at 3 µM | AID 651952, 2012;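 active = inhibition above the plate's mean compound inhibition plus 3 SD, computed per plate, cut at about 22% in these data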;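 also: 0% = EC80 ATP with DMSO and 100% = DMSO wells without ATP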
Active calls of the source: *; nt = not tested or not shown. This is a sample that favours compounds with a hit; in the whole collection about 4.6% have one here.

SMILES	TAAR1 antag	TAAR1 agonist	CHO parental Ca	GPR7 antag	OX1R antag-1	OX1R antag-2	TAAR1 ag confirm	Ga16 ag counter	TAAR1 desens	Ga16 antag count
Cc1cccc(C(=O)N2CCC(=O)N(C(COCc3cccc(C(F)(F)F)c3)Cc3ccccc3)CC2)c1 (centres undefined)	39	7	-24	3	-54	5	nt	nt	nt	nt
COc1cccc(-n2cc(CN(C)Cc3nc(Cc4cccc(F)c4)no3)cn2)c1	-12	0	-19	0	-22	11	nt	nt	nt	nt
CCCCOC(=O)c1ccc(NC(=O)c2ccc(F)cc2F)cc1	13	7	-20	nt	-32	11	nt	nt	nt	nt
COc1ccc(N2CCN(CCNS(=O)(=O)c3cccc4nsnc34)CC2)cc1	9	5	nt	-5	nt	nt	nt	nt	nt	nt
C=CC[C@H](CC(=O)N(CCO)Cc1ccccc1)C(=O)NCCOC(=O)[C@@H](CC=C)Cc1ccc(F)cc1	17	9	-12	nt	4	17	nt	nt	nt	nt
CCOC(=O)c1csc(NC(=O)CSc2nnnn2-c2ccc(OC)cc2)n1	-4	53*	-16	0	-20	12	30	16*	10	8
Cc1c(O)ccc2c(CN3CCN(CCO)CC3)cc(=O)oc12	8	1	5	-10	-5	5	nt	nt	nt	nt
O=C(COC(=O)c1cc(Cl)ccc1O)NCCNC(=O)COC(=O)c1cc(Cl)ccc1O	7	3	18	-3	1	25	nt	nt	nt	nt
O=C(NCCc1ccccc1)c1ccc(-c2ccccc2Cl)o1	21	51*	-13	-10	-16	28	16	19*	81*	15
Cc1c(C(=O)NC(=S)NCC(C)C)oc2ccccc12	-14	1	-9	-7	-9	12	nt	nt	nt	nt
O=C(Oc1ccc(NC2=C(Cl)C(=O)c3ccccc3C2=O)cc1)c1ccc([N+](=O)[O-])cc1	nt	nt	nt	-8	nt	nt	nt	nt	nt	nt
Cc1ccccc1NC(=O)c1cc(S(=O)(=O)N2CCCCC2)ccc1N1CCOCC1	-16	0	nt	nt	nt	nt	nt	nt	nt	nt
O=c1/c(=C/c2ccc(O)cc2)sc2n1CCCN=2	-9	0	9	14	-2	47	nt	nt	nt	nt
Cc1ccc(S(=O)(=O)N2CCOCC2)cc1C(=O)NC(C)CCc1ccccc1 (centres undefined)	-7	7	-18	nt	-13	9	nt	nt	nt	nt
Nc1cccn2c(-c3ccc(Cl)c(Cl)c3)cnc12	19	2	2	1	-4	8	nt	nt	nt	nt
CCOC1=C2CN(S(=O)(=O)c3ccc(C)cc3)[C@H](c3ccccc3)C[C@@H]2N(S(=O)(=O)c2ccc(C)cc2)[C@H](c2ccccc2)C1	3	0	nt	nt	nt	nt	nt	nt	nt	nt
Cc1cc(C)nc(N2CCCC(C(=O)NCCc3ccccc3F)C2)n1 (centres undefined)	8	45*	-31	8	-14	12	76*	2	38	11
O=C1c2cccnc2C(O)N1C1CCCCC1 (centres undefined)	-18	3	-3	7	-14	13	nt	nt	nt	nt
COc1ccc(C23CC4CC(CC(C4)C2)C3)cc1C(=O)NCCN(C)C	3	46*	-6	5	-11	4	54*	21*	22	13
CCCCCCNS(=O)(=O)c1ccc(OC)c(OC)c1	-2	11	-15	3	-21	12	nt	nt	nt	nt
COc1ccc(S(=O)(=O)N2CCCC2CNC(=O)C(=O)NCCc2ccccc2)cc1 (centres undefined)	97*	92*	-16	nt	-8	39*	87*	10	87*	30*
CCCC[C@@H]1CNCCN1CCc1cccc2ccccc12	75*	66*	-10	nt	-27	3	70*	6	87*	17
O=C(CCC(NC(=O)OCc1ccccc1)C(=O)O)OCc1ccccc1 (centres undefined)	-16	4	2	-3	-6	4	nt	nt	nt	nt
Cc1cc2nc3n(c2cc1C)CC1CC(C(=O)NCCc2cccs2)N(C)C31 (centres undefined)	69*	101*	-8	nt	-8	23	81*	2	71*	8
COc1cccc(C(c2sc3nc(C)nn3c2O)N2CCc3ccccc3C2)c1 (centres undefined)	-12	54*	-13	-6	-22	16	56*	2	22	8
SMILES	TAAR1 antag	TAAR1 agonist	CHO parental Ca	GPR7 antag	OX1R antag-1	OX1R antag-2	TAAR1 ag confirm	Ga16 ag counter	TAAR1 desens	Ga16 antag count
O=C(NCc1cccc(Cl)c1)C1CCC(=O)N(CC2CCCCC2)C1 (centres undefined)	-21	3	-32	13	-39	16	nt	nt	nt	nt
O=C(Cn1cnc([N+](=O)[O-])c1)NCCc1ccccc1	nt	nt	-8	4	-11	14	nt	1	nt	-2
Cc1nc2ccc(NC(=O)C3CCN(S(=O)(=O)c4cccs4)CC3)cc2s1	-5	41*	-6	10	-16	16	8	12*	12	13
O=C(NCc1cccs1)c1cc(-c2ccccc2)on1	40	57*	-6	-3	-3	5	28	19*	14	23*
CCOc1ccc(-c2c(C(=O)N/N=C/c3ccc(OC)cc3)nnn2-c2nonc2N)cc1	5	51*	-24	-10	-18	24	47*	23*	4	4
Cc1ccc2ccc3cccc4ccc1c2c34	-32	2	-20	nt	-28	6	nt	nt	nt	nt
COc1cccc(C(=O)Oc2cc(N)n(S(=O)(=O)c3ccc(C)cc3)n2)c1OC	2	64*	-26	5	-19	44	50*	14*	6	9
CCC(C)(C)n1nnnc1C(c1ccc(O)cc1)N1CCc2ccccc2C1 (centres undefined)	84*	98*	5	3	-21	7	93*	4	86*	15
